Experimental data as given in ChEMBL document CHEMBL1833887, “Synthesis and evaluation of 7-substituted 4-aminoquinoline analogues for antimalarial activity” (J Med Chem, 2011).
In brackets after ≈: the same amount, converted by molar mass.

Tests used:
[1] = Solubility of the compound at pH 7.4 after 18 hrs by UV spectroscopic analysis; assay type: physicochemical; conditions: buffer
Outline: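 Kinetic solubility. A 10 mM stock is diluted 1:100 into PBS pH 7.4 and incubated 18 h at room temperature, then filtered; the filtrate is mixed 1:1 with 1-propanol. UV spectrum (250–500 nm) compared by AUC with a 1-propanol/PBS reference. Single experiment in triplicate.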

[2] = system: Plasmodium falciparum; test: Antimalarial activity against chloroquine-sensitive Plasmodium falciparum 3D7 infected in human erythrocytes assessed as reduction in parasitemia after 72 hrs by spectrophotometry; assay type: functional, organism-based; conditions: 3D7, 72 h
[3] = system: Plasmodium falciparum; test: Antimalarial activity against chloroquine-resistant Plasmodium falciparum K1 infected in human erythrocytes assessed as reduction in parasitemia after 72 hrs by spectrophotometry; assay type: functional, organism-based; conditions: K1, 72 h
[4] = system: Plasmodium falciparum; test: Ratio of EC50 for chloroquine-resistant Plasmodium falciparum K1 infected in human erythrocytes to EC50 for chloroquine-sensitive Plasmodium falciparum 3D7 infected in human erythrocytes; assay type: functional
[5] = Permeability of the compound at pH 7.4 after 30 mins by PAMPA; assay type: ADME; conditions: read-out: permeability
Outline: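 PAMPA at pH 7.4. A 10 mM DMSO stock is diluted into system solution buffer; its UV spectrum serves as reference. Membrane painted with GIT lipid, acceptor chamber holds acceptor solution buffer. Sandwich stirred for 30 min, aqueous boundary layer set to 40. Donor and acceptor UV spectra read at 250–500 nm. Permeability coefficient from the AUCs of reference, donor and acceptor. Single experiment in triplicate.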

[6] = Ratio of EC50 for human HepG2 cells to EC50 for Plasmodium falciparum 3D7 infected in human erythrocytes
[7] = Ratio of EC50 for human HepG2 cells to EC50 for Plasmodium falciparum K1 infected in human erythrocytes
[8] = Dissociation constant, pKa of the compound; assay type: physicochemical
[9] = system: HepG2; test: Cytotoxicity against human HepG2 cells assessed as intracellular ATP level after 72 hrs by Celltiter-Glo luminescent assay; assay type: cell-based; conditions: HepG2, 72 h

SMILES	solubility at 18 h [1]	EC50 [2]	EC50 [3]	Ratio EC50 [4]	Papp at 0.5 h [5]	Ratio EC50 [6]	Ratio EC50 [7]	pKa [8]	EC50 [9]
c1coc(CNCCCNc2ccnc3cc(Cc4ccc5c(c4)OCO5)ccc23)c1	32 µM (≈ 13.3 µg/mL)	19 nM	46 nM	2.4	237 ×10⁻⁶ cm/s	340.2	142.2	9.47	6500 nM
COc1cccc(CNCCCNc2ccnc3cc(C4CCCCC4)ccc23)c1O	4.2 µM (≈ 1.76 µg/mL)	19 nM	16000 nM	864.9	23 ×10⁻⁶ cm/s	58.1	0.1	9.47	1080 nM
COc1cccc(CNCCCNc2ccnc3cc(Cc4ccc(F)cc4Cl)ccc23)c1O	4.2 µM (≈ 2.02 µg/mL)	13 nM	5140 nM	404.4	23 ×10⁻⁶ cm/s	185.4	0.5	9.47	2350 nM
Fc1ccc(Cc2ccc3c(NCCCNCc4ccc5c(c4)OCO5)ccnc3c2)cc1	4.2 µM (≈ 1.86 µg/mL)	127 nM	256 nM	2	23 ×10⁻⁶ cm/s	43.7	21.7	9.47	5550 nM
COc1ccc(Oc2ccc3c(NCCCNCc4cccc(OC)c4O)ccnc3c2)cc1	14.5 µM (≈ 6.66 µg/mL)	4 nM	375 nM	91.5	317 ×10⁻⁶ cm/s	1347	15	9.28	5500 nM
COc1cccc(CNCCCNc2ccnc3cc(CC(C)C)ccc23)c1O	4.2 µM (≈ 1.65 µg/mL)	20 nM	8130 nM	402.5	23 ×10⁻⁶ cm/s	144.5	0.4	9.47	2920 nM
COc1cccc(CNCCCNc2ccnc3cc(-c4ccc(F)cc4)ccc23)c1O	32 µM (≈ 13.8 µg/mL)	9 nM	854 nM	92.8	237 ×10⁻⁶ cm/s	742.9	8	9.47	6840 nM
Fc1ccc(Cc2ccc3c(NCCCNCc4ccco4)ccnc3c2)cc1	4.2 µM (≈ 1.64 µg/mL)	57 nM	1660 nM	28.9	23 ×10⁻⁶ cm/s	97.5	3.4	9.47	5600 nM
c1ccc(-c2ccc3c(NCCCNCc4ccco4)ccnc3c2)cc1	32 µM (≈ 11.4 µg/mL)	20 nM	128 nM	6.3	237 ×10⁻⁶ cm/s	291.6	46.4	9.47	5920 nM
CN(C)c1cccc(Oc2ccc3c(NCCCNCc4ccco4)ccnc3c2)c1	14.5 µM (≈ 6.04 µg/mL)	27 nM	155 nM	5.7	317 ×10⁻⁶ cm/s	588	103	9.28	16000 nM
COc1ccc(-c2ccc3c(NCCCNCc4ccc5c(c4)OCO5)ccnc3c2)cc1	32 µM (≈ 14.1 µg/mL)	29 nM	26 nM	0.9	237 ×10⁻⁶ cm/s	192.9	218.3	9.47	5630 nM
COc1ccc(F)cc1CNCCCNc1ccnc2cc(Oc3ccc(Cl)cc3)ccc12	14.5 µM (≈ 6.76 µg/mL)	31 nM	109 nM	3.5	317 ×10⁻⁶ cm/s	143	41	9.28	4500 nM
Fc1ccc(Cc2ccc3c(NCCCNCc4ccco4)ccnc3c2)c(Cl)c1	4.2 µM (≈ 1.78 µg/mL)	20 nM	1220 nM	62.1	23 ×10⁻⁶ cm/s	290.8	4.7	9.47	5730 nM
CC(C)(C)c1ccc(-c2ccc3c(NCCCNCc4ccc5c(c4)OCO5)ccnc3c2)cc1	32 µM (≈ 15 µg/mL)	223 nM	490 nM	2.2	237 ×10⁻⁶ cm/s	6.2	2.8	9.47	1370 nM
CC(C)Cc1ccc2c(NCCCNCc3ccco3)ccnc2c1	4.2 µM (≈ 1.42 µg/mL)	581 nM	4500 nM	7.7	23 ×10⁻⁶ cm/s	27.5	3.6	9.47	16000 nM
COc1cccc(CNCCCNc2ccnc3cc(-c4cc(C(F)(F)F)cc(C(F)(F)F)c4)ccc23)c1O	32 µM (≈ 17.6 µg/mL)	29 nM	209 nM	7.2	237 ×10⁻⁶ cm/s	32.4	4.5	9.47	940 nM
Fc1ccc(Cc2ccc3c(NCCCNCc4ccc5c(c4)OCO5)ccnc3c2)c(Cl)c1	4.2 µM (≈ 2.01 µg/mL)	27 nM	953 nM	35.9	23 ×10⁻⁶ cm/s	603.8	16.8	9.47	16000 nM
COc1cccc(CNCCCNc2ccnc3cc(Cc4cccc(C(F)(F)F)c4)ccc23)c1O	4.2 µM (≈ 2.08 µg/mL)	25 nM	2190 nM	87.9	23 ×10⁻⁶ cm/s	69	0.8	9.47	1720 nM
CC(C)CCc1ccc2c(NCCCNCc3ccc4c(c3)OCO4)ccnc2c1	4.2 µM (≈ 1.7 µg/mL)	27 nM	206 nM	7.6	23 ×10⁻⁶ cm/s	103.1	13.5	9.47	2800 nM
COc1ccc(-c2ccc3c(NCCCNCc4cc(F)ccc4OC)ccnc3c2)cc1	32 µM (≈ 14.3 µg/mL)	96 nM	29 nM	0.3	237 ×10⁻⁶ cm/s	62.1	205.5	9.47	5960 nM
COc1cccc(CNCCCNc2ccnc3cc(Cc4ccc(C#N)cc4)ccc23)c1O	4.2 µM (≈ 1.9 µg/mL)	11 nM	5440 nM	514	23 ×10⁻⁶ cm/s	674.8	1.3	9.47	7150 nM
COc1ccc(F)cc1CNCCCNc1ccnc2cc(Oc3ccccc3OC)ccc12	14.5 µM (≈ 6.69 µg/mL)	22 nM	960 nM	44	317 ×10⁻⁶ cm/s	293	7	9.28	6400 nM
c1cc(NCCCNCc2ccc3c(c2)OCO3)c2ccc(Cc3ccc4c(c3)OCO4)cc2n1	32 µM (≈ 15 µg/mL)	26 nM	27 nM	1	237 ×10⁻⁶ cm/s	185	178.8	9.47	4790 nM
CCC(CC)c1ccc2c(NCCCNCc3cccc(OC)c3O)ccnc2c1	4.2 µM (≈ 1.71 µg/mL)	4 nM	273 nM	68.3	23 ×10⁻⁶ cm/s	103.3	1.5	9.47	410 nM
COc1ccc(F)cc1CNCCCNc1ccnc2cc(-c3cc(C(F)(F)F)cc(C(F)(F)F)c3)ccc12	32 µM (≈ 17.6 µg/mL)	92 nM	812 nM	8.8	237 ×10⁻⁶ cm/s	9.4	1.1	9.47	870 nM
CCC(CC)c1ccc2c(NCCCNCc3cc(F)ccc3OC)ccnc2c1	4.2 µM (≈ 1.72 µg/mL)	40 nM	1930 nM	48	23 ×10⁻⁶ cm/s	194.9	4.1	9.47	7860 nM
COc1ccc(F)cc1CNCCCNc1ccnc2cc(CC3CCCCC3)ccc12	4.2 µM (≈ 1.83 µg/mL)	138 nM	687 nM	5	23 ×10⁻⁶ cm/s	13.3	2.7	9.47	1830 nM
Fc1ccc(Oc2ccc3c(NCCCNCc4ccco4)ccnc3c2)cc1	14.5 µM (≈ 5.68 µg/mL)	26 nM	96 nM	3.6	317 ×10⁻⁶ cm/s	611	167	9.28	16000 nM
